According to ChEMBL document CHEMBL1121674, “Gastric antisecretory agents. 2. Antisecretory activity of 9-[(aminoalkyl)thio]-9H-xanthenes and 5-[(aminoalkyl)thio]-5H-[1]benzopyrano[2,3-b]pyridines” (1981):

Legend:
Rattus norvegicus = experiment: Percent reduction of gastric acid secretion in pylorus ligated rat after intraperitoneal administration at 40 mg/kg.; assay type: functional, Stomach
How it was run: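 Male Charles River CD outbred albino rats, 150-200 g, pylorus ligated; compound dissolved in 2.5% Tween 80 and given ip (0.5 mL/200 g) at ligation. Stomachs removed after 4 h. Gastric content volume recorded, acid titrated with 0.1 N NaOH to pH 7.0, AO in mequiv/4 h. Six rats per compound, eight controls; % inhibition = 100 − 100×(mean test AO/mean control AO); Student's t test.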

Canis familiaris [1] = experiment: Percent reduction of histamine stimulated gastric acid secretion in adult mongrel dog after intravenous administration at 5 mg/kg.; assay type: functional, Canis lupus familiaris, Stomach
How it was run: (§1)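 Heidenhain-pouch mongrel dogs given histamine infusion at 0.4 (μg/kg)/min. Compound given iv 1 h after infusion start. 30-min collections, volume recorded and aliquot titrated for acid. AO = volume × acid concentration, summed for 3 h post-dose and divided by 3-h control AO from the same dog. % inhibition = 100 − percent of control. Usually one dog per compound.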

Canis familiaris [2] = experiment: Percent reduction of histamine stimulated gastric acid secretion in adult mongrel dog after peroral administration of compound at 8 mg/kg; Animal vomited upon compound administration; assay type: functional, organism-based; set-up: dose 8 mg/kg; conditions: Canis lupus familiaris, Stomach
How it was run: (§2)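 Heidenhain-pouch mongrel dogs given histamine infusion at 0.4 (μg/kg)/min. Compound given orally by gavage 1 h after infusion start. 30-min secretions collected and titrated for acid. AO = volume × acid concentration, summed over 3 h after dosing and expressed against 3-h control AO in the same dog. % inhibition = 100 − percent of control. Usually a single dog.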

Canis familiaris [3] = experiment: Percent reduction of histamine stimulated gastric acid secretion in adult mongrel dog after peroral administration of compound at 8 mg/kg; assay type: functional, Canis lupus familiaris, Stomach; conditions: route oral; how it was run: as §2
Canis familiaris [4] = experiment: Percent reduction of histamine stimulated gastric acid secretion in adult mongrel dog after intravenous administration of compound at 5 mg/kg; stimulated gastric acid secretion; assay type: functional, organism-based; set-up: dose 5 mg/kg; conditions: Canis lupus familiaris, Stomach; how it was run: as §1

SMILES	Reduction (Rattus norvegicus)	Reduction (Canis familiaris [1])	Reduction (Canis familiaris [2])	Reduction (Canis familiaris [3])	Reduction (Canis familiaris [4])
Cl.c1ccc2c(c1)Oc1ncccc1C2SCCN1CCOCC1 (stereo not drawn)	64%	66%			
Cl.c1ccc2c(c1)Oc1ccccc1C2SCCN1CCCCC1	98%	<30%			
Cl.Clc1cccc2c1Oc1ccccc1C2SCCN1CCCCC1 (stereo not drawn)	87%	44%			
Cl.NCCCSC1c2ccccc2Oc2c(Cl)cccc21 (stereo not drawn)	99%	33%			
CN(C)CCSC1c2ccccc2Oc2ccccc21.Cl	65%	<30%			
Cl.Clc1ccc2c(c1)Oc1ccccc1C2SCCN1CCCCC1 (stereo not drawn)	80%	<30%			
Cl.c1ccc2c(c1)Oc1ncccc1C2SCCCN1CCOCC1 (stereo not drawn)	62%				
Cc1cccc2c1Oc1ccccc1C2SCCCN.Cl (stereo not drawn)	71%	87%	Animal vomited upon compound administration		
Cc1ccc2c(c1)C(SCCCN)c1ccccc1O2.Cl (stereo not drawn)	100%	80%		<50%	
Cl.Clc1cccc2c1Oc1ccccc1C2SCCN1CCOCC1 (stereo not drawn)	86%	42%			
Cl.NCCCSC1c2ccccc2Oc2ccccc21	44%	68%	Animal vomited upon compound administration		
CN/C(=N\CCSCc1nc[nH]c1C)NC#N [CIMETIDINE]	74%	84%		86%	
CN(C)CCSC1c2ccccc2Oc2ccc(Cl)cc21.Cl (stereo not drawn)	55%	<30%			
Cl.NCCSC1c2ccccc2Oc2ccc(Cl)cc21 (stereo not drawn)	74%	<30%			
COc1ccc2c(c1)C(SCCN1CCOCC1)c1ccccc1O2.Cl (stereo not drawn)	94%				stimulated gastric acid secretion
COc1ccc2c(c1)Oc1ccccc1C2SCCN1CCOCC1.Cl (stereo not drawn)	44%	77%		<30%	
Cl.NCCSC1c2ccccc2Oc2ccccc21	35%	<30%			

SMILES	Reduction (Rattus norvegicus)	Reduction (Canis familiaris [1])	Reduction (Canis familiaris [2])	Reduction (Canis familiaris [3])	Reduction (Canis familiaris [4])
Cl.c1ccc2c(c1)Oc1ccccc1C2SCCCN1CCCCC1	88%	30%			
Cl.c1ccc2c(c1)Oc1ccccc1C2SCCCN1CCOCC1	98%	47%			
Cc1cccc2c1Oc1ccccc1C2SCCN1CCOCC1.Cl (stereo not drawn)	71%	<30%			
COc1ccc2c(c1)C(SCCN1CCCCC1)c1ccccc1O2.Cl (stereo not drawn)	73%	<30%			
Cc1ccc2c(c1)C(SCCN1CCOCC1)c1ccccc1O2.Cl (stereo not drawn)	93%	50%			
COc1ccc2c(c1)Oc1ccccc1C2SCCN1CCCCC1.Cl (stereo not drawn)	47%	<58%		<30%	
Cl.Clc1ccc2c(c1)Oc1ccccc1C2SCCN1CCOCC1 (stereo not drawn)	70%	39%			
CN(C)CCSC1c2ccccc2Oc2ncccc21.Cl (stereo not drawn)	79%	<30%			
Cl.NCCCSC1c2ccccc2Oc2cc(Cl)ccc21 (stereo not drawn)	79%	<30%			
Cl.c1ccc2c(c1)Oc1ccccc1C2SCCN1CCOCC1	93%	56%		<30%	
COc1ccc2c(c1)C(SCCN(C)C)c1ccccc1O2.Cl (stereo not drawn)	63%	<30%			
Cl.NCCSC1c2ccccc2Oc2ncccc21 (stereo not drawn)	<30%	<30%			
Cl.c1ccc2c(c1)Oc1ncccc1C2SCCN1CCCCC1 (stereo not drawn)	61%	63%		<30%	
Cc1cccc2c1Oc1ccccc1C2SCCN1CCCCC1.Cl (stereo not drawn)	85%	<30%			
Cc1ccc2c(c1)C(SCCN1CCCCC1)c1ccccc1O2.Cl (stereo not drawn)	88%	<30%			
Cl.NCCCSC1c2ccccc2Oc2ccc(Cl)cc21 (stereo not drawn)	89%	39%			
